Source: paper PMC10693208 (Evolutionary Bioinformatics Online, 2023)
Several values for one entry are separate records, joined by “and”; a condition that tells them apart may be missing. Equal values may be shown once. Read-outs that look alike come from different tables or passages of the source.

How the values were obtained:
HCT-116 cells [1] = test: MTT cytotoxicity, HCT-116; format: cell-based, human
EGFR^WT = EGFR^WT (Homo sapiens, UniProt P00533); test: In vitro EGFR kinase inhibition; format: biochemical
BAX = test: RT-PCR, BAX level in HCT-116 cells; format: cell-based, human; settings: HCT-116 treated with 23.3 µM, vs control cells = 1
Summary of the method: (§1)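 Total RNA extracted from HCT-116 cells after test compound exposure using a commercial extraction kit. Transcript levels were measured by RT-PCR with SYBR Green master mix. Expression was compared with untreated control cells, taken as 1, and reported as fold change.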

H1975 cells = test: MTT cytotoxicity, H1975; format: cell-based; settings: Homo sapiens, NCI-H1975, read-out: H1975 IC50
Bcl-2 = test: RT-PCR, Bcl-2 level in HCT-116 cells; format: cell-based, human
EGFR^T790M = EGFR^T790M (Homo sapiens, UniProt P00533, T790M); test: In vitro EGFR kinase inhibition; format: biochemical
Casp9 = test: RT-PCR, Casp9 level in HCT-116 cells; format: cell-based, human; settings: HCT-116 treated with 23.3 µM, vs control cells = 1
Summary of the method: as §1

HCT-116 cells [2] = test: Flow cytometric analysis of apoptosis; format: cell-based, human
Casp3 = test: RT-PCR, Casp3 level in HCT-116 cells; format: cell-based, human; settings: HCT-116 treated with 23.3 µM, vs control cells = 1
Summary of the method: as §1

[3] = Homo sapiens, HCT-116, read-out: HCT-116 IC50, MTT, erlotinib as reference
[4] = read-out: HCT-116 IC50, MTT, erlotinib as reference

Sequence of EGFR^WT (P00533 25-1210): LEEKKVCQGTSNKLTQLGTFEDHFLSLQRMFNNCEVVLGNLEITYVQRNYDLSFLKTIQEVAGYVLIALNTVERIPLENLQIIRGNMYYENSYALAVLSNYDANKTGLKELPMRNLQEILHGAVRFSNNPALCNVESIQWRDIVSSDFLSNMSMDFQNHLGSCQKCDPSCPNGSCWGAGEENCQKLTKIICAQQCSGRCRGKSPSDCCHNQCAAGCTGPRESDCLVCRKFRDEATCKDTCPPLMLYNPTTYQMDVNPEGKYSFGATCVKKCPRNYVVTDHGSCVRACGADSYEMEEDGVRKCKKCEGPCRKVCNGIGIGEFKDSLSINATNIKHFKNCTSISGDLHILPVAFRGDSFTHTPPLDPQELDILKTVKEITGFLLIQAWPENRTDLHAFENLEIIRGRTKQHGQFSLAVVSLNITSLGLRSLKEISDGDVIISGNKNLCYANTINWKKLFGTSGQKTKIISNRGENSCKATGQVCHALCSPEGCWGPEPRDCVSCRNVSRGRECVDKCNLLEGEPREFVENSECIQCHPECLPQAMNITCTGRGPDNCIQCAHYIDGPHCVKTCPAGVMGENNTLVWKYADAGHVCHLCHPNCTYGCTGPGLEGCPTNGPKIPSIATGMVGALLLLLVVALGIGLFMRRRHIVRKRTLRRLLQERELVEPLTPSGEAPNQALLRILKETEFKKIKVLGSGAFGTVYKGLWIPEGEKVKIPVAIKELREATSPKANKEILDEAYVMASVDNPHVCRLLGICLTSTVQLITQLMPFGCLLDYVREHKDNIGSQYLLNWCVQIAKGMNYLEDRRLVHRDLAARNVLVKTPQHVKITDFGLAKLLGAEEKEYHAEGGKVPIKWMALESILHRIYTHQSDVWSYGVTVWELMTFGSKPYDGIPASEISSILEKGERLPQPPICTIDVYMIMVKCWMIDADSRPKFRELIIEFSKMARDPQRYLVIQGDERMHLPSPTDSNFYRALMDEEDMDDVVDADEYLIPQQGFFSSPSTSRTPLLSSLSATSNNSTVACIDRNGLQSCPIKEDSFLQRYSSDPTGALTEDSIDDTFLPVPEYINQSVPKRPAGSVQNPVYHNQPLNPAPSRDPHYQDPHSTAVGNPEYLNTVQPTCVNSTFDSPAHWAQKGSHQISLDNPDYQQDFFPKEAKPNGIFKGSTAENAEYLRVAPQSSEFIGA
Sequence of EGFR^T790M (P00533 25-1210 T790M): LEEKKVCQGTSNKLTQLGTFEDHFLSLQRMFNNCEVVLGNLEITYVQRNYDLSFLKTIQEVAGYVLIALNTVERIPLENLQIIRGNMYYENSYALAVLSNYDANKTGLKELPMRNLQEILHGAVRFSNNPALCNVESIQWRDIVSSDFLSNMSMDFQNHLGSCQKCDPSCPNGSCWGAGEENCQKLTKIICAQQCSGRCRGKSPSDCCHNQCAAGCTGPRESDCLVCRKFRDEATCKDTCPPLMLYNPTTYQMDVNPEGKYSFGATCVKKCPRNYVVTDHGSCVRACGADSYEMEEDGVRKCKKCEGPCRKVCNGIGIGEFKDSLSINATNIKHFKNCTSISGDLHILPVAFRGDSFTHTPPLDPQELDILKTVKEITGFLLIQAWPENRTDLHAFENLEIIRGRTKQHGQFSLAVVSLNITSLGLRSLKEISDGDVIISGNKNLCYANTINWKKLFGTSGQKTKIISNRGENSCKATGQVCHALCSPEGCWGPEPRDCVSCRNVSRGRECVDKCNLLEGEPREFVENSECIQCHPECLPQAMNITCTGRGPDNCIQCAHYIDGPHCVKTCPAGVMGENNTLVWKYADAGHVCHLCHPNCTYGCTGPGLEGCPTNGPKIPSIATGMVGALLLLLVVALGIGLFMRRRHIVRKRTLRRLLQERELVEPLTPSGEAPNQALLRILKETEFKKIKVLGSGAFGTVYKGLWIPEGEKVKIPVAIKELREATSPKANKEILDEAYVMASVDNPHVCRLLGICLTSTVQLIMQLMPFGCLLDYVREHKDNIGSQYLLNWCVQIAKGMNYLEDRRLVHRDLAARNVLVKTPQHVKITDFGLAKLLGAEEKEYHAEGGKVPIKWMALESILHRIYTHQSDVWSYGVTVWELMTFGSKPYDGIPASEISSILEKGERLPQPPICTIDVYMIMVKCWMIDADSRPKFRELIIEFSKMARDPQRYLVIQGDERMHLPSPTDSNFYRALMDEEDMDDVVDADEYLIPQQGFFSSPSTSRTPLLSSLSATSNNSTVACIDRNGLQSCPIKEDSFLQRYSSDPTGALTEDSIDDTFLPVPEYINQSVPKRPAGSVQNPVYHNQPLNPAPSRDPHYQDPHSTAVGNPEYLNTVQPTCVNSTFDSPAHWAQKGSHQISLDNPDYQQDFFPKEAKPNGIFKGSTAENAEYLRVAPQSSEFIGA

SMILES | IC50 (HCT-116 cells [1]; [3]) [µM] | IC50 (HCT-116 cells [1]; [4]) [µM] | selectivity index (SI), HCT-116 (HCT-116 cells [1]; SI = IC50 normal cells (Vero) / IC50 cancer cells) | IC50 (EGFR^WT) [µM] | RT-PCR Fold change BAX (BAX) | IC50 (H1975 cells) [µM] | Bcl-2 reduction compared to the control (Bcl-2; HCT-116, reduction factor) [fold] | RT-PCR Fold change Bcl-2 (Bcl-2; HCT-116 treated with 23.3 µM, vs control cells = 1) | IC50 (EGFR^T790M) [µM] | RT-PCR Fold change Casp9 (Casp9) | increase of the total percentage of apoptotic cells vs control (HCT-116 cells [2]; HCT-116) [folds] | Apoptosis, Early (HCT-116 cells [2]; HCT-116, 72 h, Annexin V/PI) [%] | Apoptosis, Late (HCT-116 cells [2]; HCT-116, 72 h, Annexin V/PI) [%] | Necrosis (HCT-116 cells [2]; HCT-116, 72 h, Annexin V/PI) [%] | RT-PCR Fold change Casp3 (Casp3)
C#Cc1cccc(Nc2ncnc3cc(OCCOC)c(OCCOC)cc23)c1 [Erlotinib, reference compound] | 17.8 | 17.9 | – | – | – | – | – | – | – | – | – | – | – | – | –
Cn1cnc2c1c(=O)n(CC(=O)Nc1c(Cl)cccc1Cl)c(=O)n2C [Compound T-1-DOCA, N-(2,6-Dichlorophenyl)-2-(3,7-dimethyl-2,6-dioxo-2,3,6,7-tetrahydro-1H-purin-1-yl)acetamide] | 23.4 | 23.3 | 4.1 | 0.0569 | 5.522 | 14.1 | 2 | 0.521 | 0.269 | 2.2 and 2.238 | ~10 | 8.55 | 18.07 | 3.09 | 3.8 and 3.829
